Data published in ChEMBL document CHEMBL1687750, “Nonclinical pharmacokinetics of oseltamivir and oseltamivir carboxylate in the central nervous system” (Antimicrob Agents Chemother, 2009).

System: CCOC(=O)C1=C[C@@H](OC(CC)CC)[C@H](NC(C)=O)[C@@H](N)C1
Assay: Activity of human MDR1-mediated drug permeability expressed in pig LLC-PK1 cells
Format: cell-based
In short: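 P-gp-transfected LLC-PK1 monolayers; 14C-labelled substrate (0.1 to 10 mM) plus Lucifer yellow added to the apical or basolateral donor side, ± elacridar 1 μM; 37°C, 5% CO2; acceptor sampled at 30 min and 1, 2, 3 h and counted by scintillation; Pe from the 3 h point, not corrected for marker flux; B-to-A/A-to-B ratio; three inserts per condition, mean.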

How did the Km turn out when “ATP-dependent translocase ABCB1 (Homo sapiens)” was run?
The Km was 4.2 mM.

And the Vmax?
The Vmax was 0.000534 µmol/min.
